Reference: the EternaBench riboswitch data

Tested on: MS2 coat protein
Assay: apparent Kd, MS2 coat protein; higher = weaker binding; RNA-MaP array
Procedure, shortened: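 Designed RNAs were transcribed on an Illumina sequencing chip from sequenced DNA templates. They were incubated at room temperature with fluorescently labeled MS2 coat protein at 1.5 nM to 3 μM, for 0.8–1.5 h at the lowest to 10–20 min at the highest concentrations, in Tris-HCl pH 7.5 buffer with KCl, MgCl2, BSA, DTT, tRNA and Tween20, with or without input ligand. Apparent Kd is the median of per-cluster binding-curve fits. Designs measured on fewer than 10 clusters were excluded.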

[1] = designed as: ON switch for flavin mononucleotide, no ligand
[2] = ligand present: flavin mononucleotide, designed as: ON switch for flavin mononucleotide
[3] = designed as: OFF switch for flavin mononucleotide, no ligand
[4] = ligand present: flavin mononucleotide, designed as: OFF switch for flavin mononucleotide
[5] = designed as: OFF switch for theophylline, no ligand
[6] = ligand present: theophylline, designed as: OFF switch for theophylline
[7] = designed as: ON switch for theophylline, no ligand
[8] = ligand present: theophylline, designed as: ON switch for theophylline

| Sequence | apparent Kd [1] [nM] | apparent Kd [2] [nM] | apparent Kd [3] [nM] | apparent Kd [4] [nM] | other results |
| --- | --- | --- | --- | --- | --- |
| UUGAGACAACACCCAACAUGAGGAUCACCCAUGUCACCGAGAGAGGAUAUGCACGAGUAGGUCCAGCAGAAGGCUCUAUGUCAA | 115 | 15.9 |  |  |  |
| CCGGUCCACUAGGAUAUGCGGAGUGUAUAUCACGCAGAAGGAGUCACAUGAGGAUCACCCAUGUGCGUGGGUUG |  |  | 9.4 | 9.16 |  |
| CGGGCGAAGCCUUUCACAUGAGGAUCACCCAUGUCUAAUACGAAGGAUAUCCUCGCCGGAGCUAAGGAGAAGGUCGACAUAGUU |  |  | 18.9 | 19.2 |  |
| AUGCUUAAAAUGCUCAAACAUGAGGAUCACCCAUGUGAGGUCAAGGAUAUUAUUUAACUUGUUUAUAAGAAGGUGACCGAAUGA | 61.1 | 18.7 |  |  |  |
| UCAAGCGAAGGAUAUACAUGAGGAUCACCCAUGUUGGCUAGAAUGAAAGACGGAUUAUGUAGAAGGUCGUGUGC |  |  | 20.3 | 17.6 |  |
| GGAUCGCGAGGAUAUACAUGAGGAUCACCCAUGUUUACUCACACAUUUUUAUUCUUCCGUAGAAGGCGCGCAAG |  |  | 5.52 | 5.4 |  |
| AUCAGUCUAGAAGGAUAUCAGCCCGAAGCCGAGUGAGAAGGUCUAGACAUGAGGAUCACCCAUGUCACAGCAACUAUCAAGAAC |  |  | 9.74 | 19.1 |  |
| UAGGUACAUGAGGAUCACCCAUGUCCUAUUACUACAGGAUAUAGCGUGCCUAGAUGGGUGCUAGAAGGGUAGAUCU | 20.7 | 9.13 |  |  |  |
| UAACAUGAGGAUCACCCAUGUACGAAGAGGGAAAGAAAAGUCAAGGAUAUGCGGAUUUAACUAGCGCAGAAGGUGAUCUAAGUU | 230 | 114 |  |  |  |
| ACUCGGCAUCAUGAUACCAGAGAGCCCGAGAUGCCUUAACACAUGAGGAUCACCCAUGUACUCCCUUGGCAGCAUCAUGCACUAU |  |  |  |  | apparent Kd [5]: 19.4 nM; apparent Kd [6]: 24.4 nM |
| GGAAGUGUCUAGGAUAUCCUUCGAUCUAUGGCAGGAGAAGGAGAUACAUGAGGAUCACCCAUGUAGGUACGGGC |  |  | 7.1 | 6.75 |  |
| CCUGUAGACCCGACAUGAGGAUCACCCAUGUGUAGUUAUGGUAGAAGGUCGUACUGAACACACUCGAAGGAUAUACCCUUAUAC | 13.9 | 13.3 |  |  |  |
| ACAUGCUCUGAGGAUAUCAAUAAUCCCUAUUACUGAGAAGGCAGCACAUGAGGAUCACCCAUGUGAGGUGAGUC |  |  | 34.5 | 58.8 |  |
| UAAUAUGGAGGAUAUAAAGUCGAAGACAUGAGGAUCACCCAUGUCCUUGGUUGAAAGAGGUUAGAAGGCCAUAGUA |  |  | 9.47 | 9.66 |  |
| AUCACAUGAGGAUCACCCAUGUUAGGUAGAUGCAGUAAAGUCUAGGAUAUAAGCUUGUGAAGUAGUUAGAAGGAGACACAUGAG |  |  | 22.9 | 18.3 |  |
| ACAGUAAAUGUGUAGGAUAUGAACUAAACCACAUGAGGAUCACCCAUGUAACGAUUGGAUGGCCUUCAGAAGGACAGGGUUAUUGC | 304 | 215 |  |  |  |
| AUUCAUCUCUAGAAGGGACUGCACAAAACACAGAAUUCUUACAUGAGGAUCACCCAUGUUGUGGGUCAGGAUAUAGGCAGGCCA | 25.3 | 20.1 |  |  |  |
| UAAAUUCGAGGAUAUACGAGCCUCUUGAGCUGCCACGAAGCACAUGAGGAUCACCCAUGUAGAAGGCGACGGAU |  |  | 12.2 | 19.9 |  |
| GACAUGAGGAUCACCCAUGUUUCGGUUACAUUGUAAUCAUGAUAGGAUAUCUCUGCUGUGGUGAGAGAGAAGGAUCGUCUGCUU | 13 | 10.6 |  |  |  |
| UAAGCGUUAGGAUAUACAAAACGAAGAAAGUGAUUCAGAAUACAUGAGGAUCACCCAUGUAGAAGGAACGGGUA |  |  | 17.7 | 24.2 |  |
| AAACCAUCAAACACAUGAGGAUCACCCAUGUCUAAAGAAAUGUAGGAUAUGUAAUACCUAGUCAAACAGAAGGACAUUCAAGAU | 9.39 | 8.35 |  |  |  |
| CUCUAUCAGCAAGGAUAUGGGAGGUGUCGAGUUCCAGAAGGUGCACAUGAGACAUGAGGAUCACCCAUGUUGUGUAGUCCUCGA |  |  | 10.8 | 26.5 |  |
| UCCCGACAUGAGGAUCACCCAUGUCCAUUGUCGGUCGAGAGUAAGGAUAUAGAUAAUCAGGAGAACUAGAAGGUACUGUUAGCG |  |  | 530 | 164 |  |
| AACGAAUGAGGAUAUACAUGAGGAUCACCCAUGUGAAAGGGAGGUUGAAGAUUUGACAGUAGAAGGCAUAUGAC |  |  | 94.2 | 80 |  |

| Sequence | apparent Kd [1] [nM] | apparent Kd [2] [nM] | apparent Kd [3] [nM] | apparent Kd [4] [nM] | other results |
| --- | --- | --- | --- | --- | --- |
| CAACAUGAGGAUCACCCAUGUGGAGGUCCCGUUACCGGCGGAUAGGAUAUGGAACGCAGCGAAAACCAGAAGGAUCUAUAGGAC |  |  |  | 112 |  |
| AUGAUCAUAGUAAGGAUAUCCGGACCAAUAGCAAAGGAGAAGGUACAUGAGGAUCACCCAUGUUUAUUAAUACU |  |  | 9.11 | 9.98 |  |
| AUGUUCGAACAUGAGGAUCACCCAUGUGAACCUCAUAAACGUAGAAGGCGACCGAGUUUAUGGGUCGAGGAUAUACCUCGAGAA |  |  | 334 | 554 |  |
| ACACAUGAGGAUCACCCAUGUCGUGAGAGCUCAGUCGUGCGUUAGGAUAUCAUUCUGUUAGUGUUUGAGAAGGAACGGGUAACC |  |  | 50.1 | 43.3 |  |
| GAUCGCAUCGUGAGGAUAUGAAAUGCCACUCAAAUACAGAAGGCACAUGAGGAUCACCCAUGUCUAGACAAGAG |  |  | 25.9 | 64.9 |  |
| UACUUCACGAUACAGGAUAUACGUAAGUUCACAUGAGGAUCACCCAUGUUAGCACACCAACUCAUGUAGAAGGGUAUCCCUAUAUA | 30.4 | 13.1 |  |  |  |
| GAAGCUCGCGAUGAUACCAGCUCGACUGAUAACAUGAGGAUCACCCAUGUUGUGCGCCCUAGCCCUUGGCAGCAUGACAUAUUCG |  |  |  |  | apparent Kd [7]: 110 nM; apparent Kd [8]: 71.1 nM |
| UCGCGCUAAGGAUAUACUAUAAGCCACAUGAGGAUCACCCAUGUUAUAUACAUGUCCUCGGUAGAAGGUAGCCGGA |  |  | 48.6 | 50.2 |  |
| AGGCGGGUAGGAUAUACCUUGUUCCUAGUAUCCAGUCGAGGACAUGAGGAUCACCCAUGUAGAAGGACCCAUUC |  |  | 30.9 | 36.5 |  |
| AAUAAACGAGGAUAUACAGAUCAAGAUUAUCUAGUGAUCCUACAUGAGGAUCACCCAUGUAGAAGGCGAGAACA |  |  | 51.1 | 66.7 |  |
| ACCAACCACACCCUUCACUGUUUUCGCCGCCGAGGACCGGUACGGCCGCCACUCGUACAAAGACAUGAGGAUCACCCAUGUGCCU |  |  |  |  | apparent Kd (designed as: OFF switch for tryptophan, no ligand): 14.5 nM; apparent Kd (ligand present: tryptophan, designed as: OFF switch for tryptophan): 21.4 nM |
| GGAAUGUAAGGAUAUACCCGUAAGGUAGGGAUCGCAUCGGCGUAGAAGGUACAUGAGGAUCACCCAUGUUCAGC |  |  | 7.78 | 7.97 |  |
| AAGCGCAAAGGAUAUAGCCGAUCCAACAUGAGGAUCACCCAUGUGACUUCCGACAUCAAGCUAGAAGGUUGAUGCA |  |  | 47.6 | 41 |  |
| GAUAAGGAAGGAUAUACAAAGGAACAAAUACACAUUCUAAAACAUGAGGAUCACCCAUGUAGAAGGACCAACAA |  |  | 6.97 | 6.83 |  |
| GAUGGAAUAAGAGAUACCAGACACAAUUUAGCAUGUAUAUACAUGAGGAUCACCCAUGUAGUCCCUUGGCAGCUCUGGUUAGUGU |  |  |  |  | apparent Kd [5]: 26.5 nM; apparent Kd [6]: 26.7 nM |
| AGACCCAGAGGAUAUAACACAUGUAACAUGAGGAUCACCCAUGUGUCUAGUAGACACUUGUUAGAAGGCAGGCAUG |  |  | 83.2 | 54.5 |  |
| GGUCCGACAACAGGAUAUGUCAUACGCUAAUGAACAGAAGGGUUACAUGAGGAUCACCCAUGUGCUUACACAUGCUCCGGAGCA | 10.8 | 17.1 |  |  |  |
| AAUCCAAGAAAUGAUACCAGUCCCACUCAGGACAUGAGGAUCACCCAUGUAAUACAGGGAGACCCUUGGCAGCAUCGAAUAAACA |  |  |  |  | apparent Kd [7]: 432 nM; apparent Kd [8]: 82.7 nM |
| UGAACGUCAAGGCAGGAUAUUCUCAAGACAACAUGAGGAUCACCCAUGUUACAACGAUAAAUGAUGAAGAAGGGCCAGGGAUCAUA | 11.8 | 6.33 |  |  |  |
| GAAAAUUCCUAGAAGGCGGAUUAUACUUGGUUGAACAUGAGGAUCACCCAUGUAUCUGGCAAACCCGAGGAUAUAGAUUUUCCA | 56.2 | 31.2 |  |  |  |
| UGUAUAGCCACUCAGGAUAUAGUUCAUCACACAUGAGGAUCACCCAUGUUACCAAUAUCAUCUGACUAGAAGGGAGAGACUUGCGU | 13.4 | 9.17 |  |  |  |
| UUGCAAGUAGGAUAUAGUAGCGAAUACAUGAGGAUCACCCAUGUAGCCAGUGUAUUGCUUCUAGAAGGACUUCUCC |  |  | 29.3 | 34.9 |  |
| CAUGAUAAGUUGGAUACCAGCAUAUGGAACAACAUGAGGAUCACCCAUGUCAAAUGACAUUGCCCUUGGCAGCCACCUACUGUCA |  |  |  |  | apparent Kd [7]: 20.3 nM; apparent Kd [8]: 11.1 nM |
| ACUCGAUUACACAACCCGACAUGAGGAUCACCCAUGUAUCCGAGAAGGGCUAAUAUAUUCAGGAAGCAGGAUAUCGAAUCAAUA | 87.5 | 50.5 |  |  |  |
